Reference: ChEMBL document CHEMBL1123042, “Ring-substituted 1,1,2,2-tetraalkylated 1,2-bis(hydroxyphenyl)ethanes. 4. Synthesis, estrogen receptor binding affinity, and evaluation of antiestrogenic and mammary tumor inhibiting activity of symmetrically disubstituted 1,1,2,2-tetramethyl-1,2-bis(hydroxyphenyl)ethanes” (1985)
Where “and” joins values, the source holds several entries; their conditions need not be identical. Equal values may be shown once.

Experiments:
[1] = biological target: T1, Estrogen receptor (Mus musculus) (UniProt O08537+P19785); test: Uterotrophic effect in mice at 1000 ug; assay type: functional, tissue-based; settings: Uterus
T1 sequence (O08537 whole entry, looked up): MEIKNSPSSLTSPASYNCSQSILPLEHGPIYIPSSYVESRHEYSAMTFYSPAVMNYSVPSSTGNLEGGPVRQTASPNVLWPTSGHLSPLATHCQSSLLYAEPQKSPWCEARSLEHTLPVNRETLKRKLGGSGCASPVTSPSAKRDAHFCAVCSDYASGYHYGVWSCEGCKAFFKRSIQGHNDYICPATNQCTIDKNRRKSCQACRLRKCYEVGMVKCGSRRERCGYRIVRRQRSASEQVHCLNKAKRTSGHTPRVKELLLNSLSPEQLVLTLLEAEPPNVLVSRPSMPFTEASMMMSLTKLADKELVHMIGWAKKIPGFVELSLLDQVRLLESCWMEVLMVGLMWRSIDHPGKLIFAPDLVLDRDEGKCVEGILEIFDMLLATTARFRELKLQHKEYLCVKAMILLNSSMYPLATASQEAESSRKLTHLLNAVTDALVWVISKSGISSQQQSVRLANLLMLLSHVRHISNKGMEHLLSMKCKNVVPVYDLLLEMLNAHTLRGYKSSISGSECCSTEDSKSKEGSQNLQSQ
T1 sequence (P19785 whole entry, looked up): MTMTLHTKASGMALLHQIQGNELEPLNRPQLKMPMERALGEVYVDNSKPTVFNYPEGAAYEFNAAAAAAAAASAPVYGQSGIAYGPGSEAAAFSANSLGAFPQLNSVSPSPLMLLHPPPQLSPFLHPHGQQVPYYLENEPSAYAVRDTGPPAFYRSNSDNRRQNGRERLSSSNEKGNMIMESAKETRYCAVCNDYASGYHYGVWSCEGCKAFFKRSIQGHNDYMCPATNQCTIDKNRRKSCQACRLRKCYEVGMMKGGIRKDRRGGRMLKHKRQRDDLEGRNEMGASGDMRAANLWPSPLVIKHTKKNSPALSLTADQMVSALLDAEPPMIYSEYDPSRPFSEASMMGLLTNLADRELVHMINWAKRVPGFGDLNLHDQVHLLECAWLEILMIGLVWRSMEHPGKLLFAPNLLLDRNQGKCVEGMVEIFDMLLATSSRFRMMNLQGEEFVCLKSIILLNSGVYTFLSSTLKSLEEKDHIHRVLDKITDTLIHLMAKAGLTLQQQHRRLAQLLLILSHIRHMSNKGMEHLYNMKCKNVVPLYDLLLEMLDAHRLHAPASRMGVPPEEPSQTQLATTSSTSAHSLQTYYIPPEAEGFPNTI
How it was run: (§1)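 Immature female NMRI mice, 20 days old (14.5 ± 1.2 g), 10 per randomized group. Received test compound subcutaneously in 0.1 mL olive oil daily for 3 days. Uteri removed 24 h after final dose, Bouin-fixed, washed, dried and weighed to measure stimulation of uterine growth.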

[2] = biological target: T1, Estrogen receptor (Mus musculus); test: Anti-uterotrophic effect in mice at 50 ug; assay type: functional
How it was run: (§2)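 Immature NMRI mice, 20 days old (14.5 ± 1.2 g), randomly grouped 10 per group. Given daily subcutaneous test compound in 0.1 mL olive oil for 3 days, together with estrone to stimulate uterine growth. Uteri taken 24 h after last injection, fixed in Bouin's solution, washed, dried and weighed. Read-out is inhibition of estrone-stimulated uterine growth.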

[3] = biological target: T1, Estrogen receptor (Mus musculus); test: Uterotrophic effect in mice at 0 ug; assay type: functional, tissue-based; settings: Uterus; how it was run: as §1
[4] = biological target: T1, Estrogen receptor (Mus musculus); test: Percent inhibition of estrone stimulated uterine growth in mice at 500 […]; assay type: functional; how it was run: as §2
[5] = biological target: T1, Estrogen receptor (Mus musculus); test: Anti-uterotrophic effect in mice at 0 ug; assay type: functional; how it was run: as §2
[6] = biological target: T1, Estrogen receptor (Mus musculus); test: Anti-uterotrophic effect in mice at 5 ug; assay type: functional; how it was run: as §2
[7] = biological target: T1, Estrogen receptor (Mus musculus); test: Uterotrophic effect in mice at 10 ug; assay type: functional, tissue-based; settings: Uterus; how it was run: as §1
[8] = biological target: Estrogen receptor (Bos taurus) (UniProt Q9XSB5+P49884); test: Relative binding affinity for calf uterine estrogen receptor compared to [3H]estradiol; assay type: protein assay
How it was run: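 Competition binding with calf uterine cytosol and [3H]estradiol, incubated 16 h at 4 °C and stopped with dextran-coated charcoal. Supernatant radioactivity counted after centrifugation. Six competitor concentrations spanned 50% displacement on a semilog plot. RBA = (molar E2 concentration / competitor concentration each giving 50% reduction of bound [3H]E2) × 100.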

[9] = biological target: T1, Estrogen receptor (Mus musculus); test: Uterotrophic effect in mice at 1 ug; assay type: functional, tissue-based; settings: Uterus; how it was run: as §1
[10] = biological target: T1, Estrogen receptor (Mus musculus); test: Percent inhibition of estrone stimulated uterine growth in mice at 50 […]; assay type: functional; how it was run: as §2
[11] = biological target: T1, Estrogen receptor (Mus musculus); test: Anti-uterotrophic effect in mice at 500 ug; assay type: functional; how it was run: as §2
[12] = biological target: T1, Estrogen receptor (Mus musculus); test: Uterotrophic effect in mice at 100 ug; assay type: functional, tissue-based; settings: Uterus; how it was run: as §1
[13] = biological target: T1, Estrogen receptor (Mus musculus); test: Percent inhibition of estrone stimulated uterine growth in mice at 5 […]; assay type: functional; how it was run: as §2
[14] = system: Rattus norvegicus; test: Percent change in body weight in DMBA-induced mammary carcinoma in rats after 7 day therapy at 2 mg/kg/day; assay type: functional
[15] = system: Rattus norvegicus; test: Percent change in tumor area in DMBA-induced carcinoma in rats after 28 day therapy at 5 mg/kg; assay type: functional
[16] = system: Rattus norvegicus; test: Percent reduction in tumor size (<50%) in DMBA-induced mammary carcinoma in rats at 2 mg/kg/day; assay type: functional
[17] = biological target: T1, Estrogen receptor (Mus musculus); test: Percent inhibition of estrone stimulated uterine growth in mice at 10 […]; assay type: functional; how it was run: as §2
[18] = system: Rattus norvegicus; test: Percent increase in tumor size (>150%) in DMBA-induced mammary carcinoma in rats at 5 mg/kg/day; assay type: functional
[19] = system: Rattus norvegicus; test: ercent reduction in tumor size (<50%) in DMBA-induced mammary carcinoma in rats at 5 mg/kg/day; assay type: functional
[20] = system: Rattus norvegicus; test: Percent change in tumor area in DMBA-induced carcinoma in rats after 28 day therapy at 2 mg/kg; assay type: functional
[21] = biological target: T1, Estrogen receptor (Mus musculus); test: Percent inhibition of estrone stimulated uterine growth in mice at 1000 […]; assay type: functional; how it was run: as §2
[22] = system: Rattus norvegicus; test: Percent unchanged tumor size (51-150%) in DMBA-induced mammary carcinoma in rats at 2 mg/kg/day; assay type: functional
[23] = biological target: T1, Estrogen receptor (Mus musculus); test: Anti-uterotrophic effect in mice at 100 ug; assay type: functional; how it was run: as §2
[24] = system: Rattus norvegicus; test: Percent unchanged tumor size (51-150%) in DMBA-induced mammary carcinoma in rats at 5 mg/kg/day; assay type: functional
[25] = biological target: T1, Estrogen receptor (Mus musculus); test: Anti-uterotrophic effect in mice at 10 ug; assay type: functional; how it was run: as §2
[26] = system: Rattus norvegicus; test: Percent remission in DMBA-Induced Mammary Carcinoma in rats at 5 mg/kg/day; assay type: functional
[27] = system: Rattus norvegicus; test: Percent remission in DMBA-Induced Mammary Carcinoma in rats at 2 mg/kg/day; assay type: functional
[28] = biological target: T1, Estrogen receptor (Mus musculus); test: Anti-uterotrophic effect in mice at 1 ug; assay type: functional; how it was run: as §2
[29] = biological target: T1, Estrogen receptor (Mus musculus); test: Anti-uterotrophic effect in mice at 0.1 ug; assay type: functional; how it was run: as §2
[30] = biological target: T1, Estrogen receptor (Mus musculus); test: Anti-uterotrophic effect in mice at 1000 ug; assay type: functional; how it was run: as §2
[31] = system: Rattus norvegicus; test: Percent change in body weight in DMBA-induced mammary carcinoma in rats after 7 day therapy at 5 mg/kg/day; assay type: functional
[32] = biological target: T1, Estrogen receptor (Mus musculus); test: Percent inhibition of estrone stimulated uterine growth in mice at 100 […]; assay type: functional; how it was run: as §2
[33] = system: Rattus norvegicus; test: Percent increase in tumor size (>150%) in DMBA-induced mammary carcinoma in rats at 2 mg/kg/day; assay type: functional
[34] = biological target: T1, Estrogen receptor (Mus musculus); test: Uterotrophic effect in mice at 250 ug; assay type: functional, tissue-based; settings: Uterus; how it was run: as §1
[35] = biological target: T1, Estrogen receptor (Mus musculus); test: Uterotrophic effect in mice at 80 ug; assay type: functional, tissue-based; settings: Uterus; how it was run: as §1
[36] = biological target: T1, Estrogen receptor (Mus musculus); test: Uterotrophic effect in mice at 24 ug; assay type: functional, tissue-based; settings: Uterus; how it was run: as §1
[37] = biological target: T1, Estrogen receptor (Mus musculus); test: Uterotrophic effect in mice at 8 ug; assay type: functional, tissue-based; settings: Uterus; how it was run: as §1
[38] = system: Rattus norvegicus; test: Percent reduction in tumor size (<50%) in DMBA-induced mammary carcinoma in rats at 5 mg/kg/day; assay type: functional
[39] = biological target: T1, Estrogen receptor (Mus musculus)
[40] = biological target: T1, Estrogen receptor (Mus musculus); settings: Uterus

Row | SMILES | Effect [1] | Effect [2] | Effect [3] | Effect [5] | Effect [7] | relative binding affinity (RBA) [8] | Effect [9] | Effect [11] | Effect [12] | further results
1 | CC(C)(c1ccc(O)cc1Cl)C(C)(C)c1ccc(O)cc1Cl | 35.2 | 38.9 | 13.7 | 13.7 | 51.5 | 3.4 | 35.8 | 35.2 | 32.7 | inhibition [4]: 29%; Effect [6]: 48.4; inhibition [10]: 17%
2 | COc1cc(O)ccc1C(C)(C)C(C)(C)c1ccc(O)cc1OC |  |  |  |  |  | 0.45 |  |  |  | 
3 | COc1ccc(O)cc1C(C)(C)C(C)(C)c1cc(O)ccc1OC |  |  |  |  |  | < 0.01 |  |  |  | 
4 | CC(C)(c1cc(O)ccc1Cl)C(C)(C)c1cc(O)ccc1Cl | 35.7 | 44.2 and 34.9 | 11.1 | 13.7 | 22.6 | 3.5 | 14.7 | 37.8 | 33 | inhibition [13]: 7%; Inhibition (alpha = 0.01) [4]: 27%; Inhibition (alpha = 0.01) [10]: 36%
5 | CC(C)(c1ccc(O)cc1F)C(C)(C)c1ccc(O)cc1F | 38.5 |  | 16.4 | 13.8 | 38.8 | 6.4 | 27 |  | 42.6 | Change of weight [14]: -3.1%; Change of area [15]: -47%; Change of size [16]: 4%; inhibition [17]: 20%; Change of size [18]: 13%; Change of size [19]: 10%; Change of area [20]: 22%; inhibition [21]: 40%; Change of size [22]: 14%; Effect [23]: 35.9; Change of size [24]: 3%; Effect [25]: 41; Remission [26]: 74%; Remission [27]: 64%; Effect [28]: 49.9; Effect [29]: 47.7; Effect [30]: 34.2; Change of weight [31]: -4%; inhibition [32]: 35%; Change of size [33]: 18%
6 | C[C@]12CC[C@@H]3c4ccc(O)cc4CC[C@H]3[C@@H]1CCC2=O |  |  |  |  |  |  |  |  |  | uterine weight [39]: 47.8 mg/100 g; uterine weight [40]: 45.3 mg/100 g

The next lines start with results.

Row | Effect [1] | Effect [2] | Effect [3] | Effect [5] | Effect [7] | relative binding affinity (RBA) [8] | Effect [9] | Effect [11] | Effect [12] | SMILES | further results
7 |  |  |  |  |  | 0.9 |  |  |  | Cc1ccc(O)cc1C(C)(C)C(C)(C)c1cc(O)ccc1C | 
8 | 14.3 |  | 9.2 |  |  | 3.6 |  |  |  | CC(C)(c1ccc(O)cc1)C(C)(C)c1ccc(O)cc1 | Effect [34]: 13.3; Effect [35]: 15.8; Effect [36]: 15.7; Effect [37]: 10.6
9 | 35.6 | 37.2 | 9.7 | 13.7 | 16.6 | 4 | 15.4 | 32.5 | 22.6 | CC(C)(c1cc(O)ccc1F)C(C)(C)c1cc(O)ccc1F | Change of weight [14]: 3.5%; Change of area [15]: 396%; Remission [16]: 7%; Change of size [18]: 89%; inhibition [4]: 43%; Change of area [20]: 441%; Change of size [22]: 16%; Change of size [24]: 7%; Remission [26]: 0%; Effect [6]: 48.6; Remission [27]: 0%; inhibition [10]: 29%; Change of weight [31]: 2.9%; Change of size [38]: 4%; Change of size [33]: 77%
10 | 38 | 50 | 11.1 | 13.7 | 22.2 | 2.6 | 16.6 | 37.3 | 28 | Cc1cc(O)ccc1C(C)(C)C(C)(C)c1ccc(O)cc1C | inhibition [4]: 22%; Effect [6]: 51.2
11 | 13.4 |  | 9.2 |  |  | 3 |  |  |  | CC(C)(c1cccc(O)c1)C(C)(C)c1cccc(O)c1 | Effect [34]: 14.6; Effect [35]: 15.4; Effect [36]: 15.7; Effect [37]: 9.8
12 |  |  |  |  |  | 0.01 |  |  |  | CC(C)(c1cc(O)cc(Cl)c1)C(C)(C)c1cc(O)cc(Cl)c1 | 
